We go through 33 compounds from ChEMBL document CHEMBL5154878, “Potent Inhibition of SARS-CoV-2 nsp14 N7-Methyltransferase by Sulfonamide-Based Bisubstrate Analogues” (J Med Chem, 2022).

Usually IC50 stands for the midpoint of a concentration-inhibition curve. What is called inhibition is the percentage by which the read-out fell short of the control. For orientation: ΔTm means the change in melting temperature against a reference sample.

The target of experiment [1] is Replicase polyprotein 1ab (Severe acute respiratory syndrome coronavirus 2, UniProt P0DTD1). Nature of the experiment: Inhibition of N7-MTase activity of SARS-CoV-2 N-terminus hexahistidine tag nsp14 expressed in Escherichia coli C2566 using [3H]SAM as substrate incubated for 30 mins in presence of mGpppAC4 synthetic RNA by radioactive filter binding assay.
Experiment [2] deals with Replicase polyprotein 1ab (Severe acute respiratory syndrome coronavirus 2) (UniProt P0DTD1). The experiment can be described thus: Inhibition of N7-MTase activity of SARS-CoV-2 N-terminus hexahistidine tag nsp14 expressed in Escherichia coli C2566 at 5 uM using [3H]SAM as substrate incubated for 30 mins in presence of mGpppAC4 synthetic RNA by filter binding assay relative to control.

Experiment [3] can be described thus: Inhibition of N7-MTase activity of SARS-CoV N-terminus hexahistidine tag nsp14 expressed in Escherichia coli C2566 using [3H]SAM as substrate incubated for 30 mins in presence of mGpppAC4 synthetic RNA by radioactive filter binding assay. On the set-up: species or system Severe acute respiratory syndrome-related coronavirus.
The target of experiment [4] is Replicase polyprotein 1ab (Severe acute respiratory syndrome coronavirus 2) (UniProt P0DTD1). The experiment can be described thus: Binding affinity to SARS-CoV-2 N-terminus hexahistidine tag nsp14 expressed in Escherichia coli C2566 assessed as change in melting temperature at 0.5 mM by SYPRO orange dye based thermal shift assay. An outline of the steps: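 nsp14 (freshly purified, 5 μM, in 20 mM Hepes pH 7.5, 150 mM NaCl, ≤5% DMSO) incubated with compound from 500 μM down to 8.4 nM (3-fold serial dilution) plus Sypro Orange 0.00056×. Melt ramp 1 °C per minute, 25–95 °C. Tm from Boltzmann fit; ΔTm taken against DMSO control. Duplicates; Kd from inflection of ΔTm versus concentration.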

In experiment [5] the test system is Severe acute respiratory syndrome coronavirus 2. Nature of the experiment: Binding affinity to SARS-CoV N-terminus hexahistidine tag nsp14 expressed in Escherichia coli C2566 assessed as shift in melting temperature at >2 uM by SYPRO orange dye based thermal shift assay.
Experiment [6] is described as follows: Inhibition of human RNA N7-MTase expressed in Escherichia coli measured using [3H]SAM as substrate incubated for 30 mins in presence of mGpppAC4 synthetic RNA by radioactive filter binding assay.
The nature of experiment [7]: Selectivity index, ratio of IC50 for human RNA N7-MTase to IC50 for SARS-CoV-2 nsp14 N7-MTase activity using [3H]SAM as substrate incubated for 30 mins in presence of mGpppAC4 synthetic RNA by radioactive filter binding assay.
The next experiment is filed under the species Homo sapiens. Nature of the experiment: Inhibition of human RNA N7-MTase expressed in Escherichia coli measured upto 50 uM using [3H]SAM as substrate incubated for 30 mins in presence of mGpppAC4 synthetic RNA by radioactive filter binding assay. The conditions noted are these: DDE = dose-dependent effect.
The target of experiment [8] is Replicase polyprotein 1ab (Severe acute respiratory syndrome coronavirus 2) (UniProt P0DTD1). The experiment can be described thus: Inhibition of N7-MTase activity of SARS-CoV-2 N-terminus hexahistidine tag nsp14 expressed in Escherichia coli C2566 assessed as fold change using [3H]SAM as substrate incubated for 30 mins in presence of mGpppAC4 synthetic RNA by radioactive filter binding assay.

Calls of active or inactive are those of the source. The rule behind the calls is not given here. A value given as a limit tells only on which side of the number the result lay.

For `CCN(C[C@H]1O[C@@H](n2cnc3c(N)ncnc32)[C@H](O)[C@@H]1O)S(=O)(=O)c1cccc(Cl)c1`, in [1], the IC50 is 442 nM. In addition, the inhibition in [2] was 65%.
Regarding `CCN(C[C@H]1O[C@@H](n2cnc3c(N)ncnc32)[C@H](O)[C@@H]1O)S(=O)(=O)c1ccc(OC)c([N+](=O)[O-])c1`, the IC50 in experiment [1] was found to be 44 nM. Moreover, in experiment [2], the inhibition was 100%.
Taken in the same sequence, the figures for `CCN(C[C@H]1O[C@@H](n2cnc3c(N)ncnc32)[C@H](O)[C@@H]1O)S(=O)(=O)c1cccc([N+](=O)[O-])c1` were 516 nM and 75%.
Take `COc1cc([N+](=O)[O-])ccc1S(=O)(=O)NC[C@H]1O[C@@H](n2cnc3c(N)ncnc32)[C@H](O)[C@@H]1O`: the IC50 worked out at 25000 nM in [3] and 5100 nM in experiment [1]. Moreover, the inhibition in [2] stood at 77%.
For `Nc1ncnc2c1ncn2[C@@H]1O[C@H](CNS(=O)(=O)c2cccc([N+](=O)[O-])c2)[C@@H](O)[C@H]1O`, in [1], the IC50 is 3590 nM. Moreover, the inhibition in experiment [2] turned out to be 80%.
With `CCN(C[C@H]1O[C@@H](n2cnc3c(N)ncnc32)[C@H](O)[C@@H]1O)S(=O)(=O)c1cccc(C#N)c1`, the IC50 in experiment [1] is 960 nM. For the same compound, in [2], the inhibition is 65%.
With `Nc1ncnc2c1ncn2[C@@H]1O[C@H](CNS(=O)(=O)c2ccc(F)c([N+](=O)[O-])c2)[C@@H](O)[C@H]1O`, in [1], the IC50 was determined as 4400 nM. The inhibition in experiment [2] turned out to be 87%.
Taken in the same sequence, the figures for `CCc1ccc(S(=O)(=O)NC[C@H]2O[C@@H](n3cnc4c(N)ncnc43)[C@H](O)[C@@H]2O)cc1[N+](=O)[O-]` were 244 nM and 98%.
In the case of `Nc1ncnc2c1ncn2[C@@H]1O[C@H](CNS(=O)(=O)c2ccc(Br)c([N+](=O)[O-])c2)[C@@H](O)[C@H]1O`, the IC50 in experiment [1] is 2900 nM. For the same compound, in [2], the inhibition was 85%.
With `CCN(C[C@H]1O[C@@H](n2cnc3c(N)ncnc32)[C@H](O)[C@@H]1O)S(=O)(=O)c1ccc(Cl)c(Cl)c1`, the IC50 in experiment [1] worked out at 100 nM. In addition, the inhibition in [2] is 100%.
As for `Nc1ncnc2c1ncn2[C@@H]1O[C@H](CNS(=O)(=O)c2cccc([N+](=O)[O-])c2Cl)[C@@H](O)[C@H]1O`, the IC50 came out at 1400 nM in experiment [3] and 2100 nM in experiment [1]. In [2], the inhibition is 75%.
Regarding `CCOC(=O)CCCCN(C[C@H]1O[C@@H](n2cnc3c(N)ncnc32)[C@H](O)[C@@H]1O)S(=O)(=O)c1ccc(OC)c([N+](=O)[O-])c1`, in experiment [1], the IC50 worked out at 114 nM. In experiment [2], the inhibition was found to be 100%.
`CCN(C[C@H]1O[C@@H](n2cnc3c(N)ncnc32)[C@H](O)[C@@H]1O)S(=O)(=O)c1ccc(C)c(Cl)c1`: the IC50 in experiment [1] amounted to 56 nM. Moreover, the inhibition in [2] is 95%. The ΔTm in [4] stood at 11 °C. Further, the outcome in [5] was Active.
With `COc1ccc(S(=O)(=O)NC[C@H]2O[C@@H](n3cnc4c(N)ncnc43)[C@H](O)[C@@H]2O)c([N+](=O)[O-])c1`, the values for the IC50 in experiment [3] and in experiment [1] were 2600 nM and 1400 nM, respectively. Also, in experiment [2], the inhibition amounted to 70%.
On to `COc1ccc(S(=O)(=O)NC[C@H]2O[C@@H](n3cnc4c(N)ncnc43)[C@H](O)[C@@H]2O)cc1C#N`, for which the IC50 in [1] is 514 nM. The inhibition in experiment [2] stood at 100%.
On to `Nc1ncnc2c1ncn2[C@@H]1O[C@H](CNS(=O)(=O)c2ccc([N+](=O)[O-])cc2)[C@@H](O)[C@H]1O`, for which the figures for the IC50 in experiment [3] and in experiment [1] were 7600 nM and 14100 nM, respectively. Besides, the inhibition in experiment [2] was determined as 25%.
For `Cc1ccc(S(=O)(=O)NC[C@H]2O[C@@H](n3cnc4c(N)ncnc43)[C@H](O)[C@@H]2O)cc1[N+](=O)[O-]`, in experiment [1], the IC50 was 342 nM. For the same compound, the inhibition in [2] was found to be 100%.
Consider `Nc1ncnc2c1ncn2[C@@H]1O[C@H](CNS(=O)(=O)c2ccc([N+](=O)[O-])cc2Cl)[C@@H](O)[C@H]1O`, for which the inhibition in experiment [2] was 21%.
Turning to `Cc1ccc(S(=O)(=O)NC[C@H]2O[C@@H](n3cnc4c(N)ncnc43)[C@H](O)[C@@H]2O)cc1Cl`, the IC50 in experiment [1] was 344 nM. In addition, the inhibition in [2] was 90%.
For `Nc1ncnc2c1ncn2[C@@H]1O[C@H](CNS(=O)(=O)c2cccc(Cl)c2)[C@@H](O)[C@H]1O`, in experiment [2], the inhibition was 20%.
Consider `COc1ccc(S(=O)(=O)N(CCCCNc2cccc3ccccc23)C[C@H]2O[C@@H](n3cnc4c(N)ncnc43)[C@H](O)[C@@H]2O)cc1[N+](=O)[O-]`, for which the IC50 in [1] turned out to be 30 nM. Besides, in experiment [2], the inhibition stood at 100%. Further, in experiment [4], the ΔTm stood at 11 °C. Besides, the outcome in experiment [5] was Active.
Turning to `COc1ccc(S(=O)(=O)NC[C@H]2O[C@@H](n3cnc4c(N)ncnc43)[C@H](O)[C@@H]2O)cc1[N+](=O)[O-]`, the IC50 in experiment [1] was found to be 146 nM. In addition, the inhibition in experiment [2] came out at 90%.
With `N#Cc1cc(S(=O)(=O)NC[C@H]2O[C@@H](n3cnc4c(N)ncnc43)[C@H](O)[C@@H]2O)ccc1F`, the IC50 in experiment [1] was found to be 899 nM. Also, in [2], the inhibition was 90%.
Taken in the same sequence, the figures for `Nc1ncnc2c1ncn2[C@@H]1O[C@H](CNS(=O)(=O)c2ccc(Cl)c(Cl)c2)[C@@H](O)[C@H]1O` were 482 nM and 87%.
With `CCN(C[C@H]1O[C@@H](n2cnc3c(N)ncnc32)[C@H](O)[C@@H]1O)S(=O)(=O)c1ccc(C(F)(F)F)cc1[N+](=O)[O-]`, the IC50 in experiment [1] came out at 5000 nM. For the same compound, the inhibition in experiment [2] turned out to be 84%.
Consider `Nc1ncnc2c1ncn2[C@@H]1O[C@H](CNS(=O)(=O)c2ccc(C(F)(F)F)cc2[N+](=O)[O-])[C@@H](O)[C@H]1O`, for which the IC50 in [3] amounted to 3300 nM; in experiment [1], 3500 nM. The inhibition in [2] was found to be 60%.
With `CCN(C[C@H]1O[C@@H](n2cnc3c(N)ncnc32)[C@H](O)[C@@H]1O)S(=O)(=O)c1ccc(Br)c([N+](=O)[O-])c1`, the IC50 in [1] worked out at 80 nM. The inhibition in [2] was determined as 100%.
In the case of `CCN(C[C@H]1O[C@@H](n2cnc3c(N)ncnc32)[C@H](O)[C@@H]1O)S(=O)(=O)c1ccc(OC)c(C#N)c1`, the IC50 was 19 nM in experiment [1] and 52800 nM in experiment [6]. In experiment [7], the Ratio IC50 is above 2000. For the same compound, the inhibition in experiment [2] was 100%; in the experiment filed under Homo sapiens, “Dde”. Besides, in [4], the ΔTm was found to be 11 °C. Besides, the fold change (FC) in experiment [8] stood at 2000. The outcome in experiment [5] was Active.
In the case of `COc1ccc(S(=O)(=O)N(CCCCOC(C)=O)C[C@H]2O[C@@H](n3cnc4c(N)ncnc43)[C@H](O)[C@@H]2O)cc1[N+](=O)[O-]`, the IC50 in experiment [1] was found to be 80 nM. The inhibition in [2] was 100%.
In the case of `CCN(C[C@H]1O[C@@H](n2cnc3c(N)ncnc32)[C@H](O)[C@@H]1O)S(=O)(=O)c1ccc(C)c([N+](=O)[O-])c1`, the 50% inhibitory concentration (IC50) in experiment [1] stood at 38 nM. In addition, the inhibition in experiment [2] was determined as 100%.
For the compound `N#Cc1cc(S(=O)(=O)NC[C@H]2O[C@@H](n3cnc4c(N)ncnc43)[C@H](O)[C@@H]2O)ccc1Cl`, the IC50 in experiment [1] was 1010 nM. Further, the inhibition in experiment [2] amounted to 100%.
`N#Cc1cccc(S(=O)(=O)NC[C@H]2O[C@@H](n3cnc4c(N)ncnc43)[C@H](O)[C@@H]2O)c1`: in experiment [1], the IC50 turned out to be 5300 nM. In addition, in experiment [2], the inhibition turned out to be 80%.
Take `Nc1ncnc2c1ncn2[C@@H]1O[C@H](CNS(=O)(=O)c2ccc(Cl)cc2)[C@@H](O)[C@H]1O`: in experiment [1], the IC50 came to 13000 nM. Besides, the inhibition in experiment [2] was 25%.
